Values after ≈ are worked out from the molar mass of the structure shown. Active and inactive are the calls of the source. The calls are words filed in the database; no cut-off is given here.
Key:
[1] = test system: Escherichia coli; assay: Antibacterial activity against Escherichia coli NR698 assessed as growth inhibition after 24 hrs by microdilution method; format: functional; details: NR698, 24 h
[2] = test system: Escherichia coli; assay: Inhibition of Escherichia coli MC4100 LptBFGC overexpressed in Escherichia coli BL21 (deltaDE3) assessed as inorganic phosphate release at 100 uM after 5 mins by molybdate method
Method in brief: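 Detergent-purified LptBFGC, 0.2 μM in 50 mM Tris-HCl pH 8.0, 500 mM NaCl, 10% glycerol, 0.05% DDM. Preincubated 5 min at 25 °C with 100 μM inhibitor (2% DMSO final). Reaction started with 0.5 mM ATP at 25 °C and stopped in the linear range with 12% SDS. Phosphate was measured by modified molybdate method, relative to uninhibited DMSO control.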

[3] = test system: Escherichia coli; assay: Antibacterial activity against Escherichia coli MC4100 assessed as growth inhibition after 24 hrs by microdilution method; format: functional; details: MC4100, 24 h
[4] = test system: Escherichia coli; assay: Inhibition of Escherichia coli MC4100 His6-tagged LptB overexpressed in Escherichia coli BL21 (deltaDE3) assessed as inorganic phosphate release at 100 uM after 5 mins by molybdate method
Method in brief: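 Single-point assay. Purified His-LptB (7 μM) in 50 mM Tris-HCl pH 8.0, 500 mM NaCl, 10% glycerol was preincubated 5 min at 25 °C with 100 μM inhibitor (2% DMSO final). Started with 1 mM ATP at 25 °C and quenched in the linear range with 12% SDS. Released phosphate was read by molybdate absorbance, relative to a DMSO control.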

[5] = test system: Escherichia coli; assay: Inhibition of Escherichia coli MC4100 LptBFGC overexpressed in Escherichia coli BL21 (deltaDE3) assessed as inorganic phosphate release after 5 mins by molybdate method
Method in brief: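 LptBFGC was expressed from an LptCAB-His6 plasmid in BL21(λDE3) (50 μM IPTG, 2 h, 37 °C) and purified in DDM. Assayed at 0.2 μM in 50 mM Tris-HCl pH 8.0, 500 mM NaCl, 10% glycerol, 0.05% DDM. Varying inhibitor (2% DMSO) was preincubated 5 min at 25 °C, then ATP was added. Quenched in the linear range with SDS. Molybdate phosphate read-out, normalized to DMSO.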

[6] = test system: Escherichia coli; assay: Inhibition of Escherichia coli MC4100 His6-tagged LptB overexpressed in Escherichia coli BL21 (deltaDE3) assessed as inorganic phosphate release after 5 mins by molybdate method
Method in brief: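 His-tagged LptB, Ni-NTA and size-exclusion purified, at 7 μM in 50 mM Tris-HCl pH 8.0, 500 mM NaCl, 10% glycerol. Varied inhibitor concentrations (DMSO, 2% final) were preincubated 5 min at 25 °C, then ATP was added at 25 °C. Stopped within the linear range with an equal volume of 12% SDS. Phosphate was read by modified molybdate absorbance and normalized to the DMSO control.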

[7] = test system: Escherichia coli; assay: Selectivity ratio of IC50 for Escherichia coli MC4100 LptBFGC to IC50 for Escherichia coli MC4100 His6-tagged LptB

MIC [1] [µM] | inhibition [2] | MIC [3] [µM] | inhibition [4] | inhibition [5] | inhibition [6] | Ratio IC50 [7] | Compound
12.5 (≈ 5.09 µg/mL) | Active | > 100 | Active |  |  |  | O=C1NC(=O)c2c1c(-c1ccccc1Br)cc1[nH]c3ccc(O)cc3c21
25 (≈ 9.36 µg/mL) | Active | > 100 | Active |  |  |  | CSc1ccccc1-c1cc2[nH]c3ccc(O)cc3c2c2c1C(=O)NC2=O
50 (≈ 27.6 µg/mL) | Active | > 100 | Active |  |  |  | Cn1c2cc(S(=O)(=O)CCCN3CCCC3)c(O)cc2c2c3c(c(-c4ccccc4Cl)cc21)C(=O)NC3=O
25 (≈ 11.9 µg/mL) | Active | > 100 | Active |  |  |  | CN(C)CCCOc1cc2c(cc1O)c1c3c(c(-c4ccccc4Cl)cc1n2C)C(=O)NC3=O
25 (≈ 9.07 µg/mL) |  | > 100 |  |  |  |  | O=C1NC(=O)c2c1c(-c1ccccc1Cl)cc1[nH]c3ccc(O)cc3c21
100 (≈ 53.4 µg/mL) | Active | > 100 | Active |  |  |  | O=C1NC(=O)c2c1c(-c1ccccc1Cl)cc1c2c2cc(O)c(OCCCN3CCCC3)cc2n1CCO
100 (≈ 50.4 µg/mL) | Active | > 100 | Active |  |  |  | Cn1c2cc(OCCCN3CCCC3)c(O)cc2c2c3c(c(-c4ccccc4Cl)cc21)C(=O)NC3=O
12.5 (≈ 4.97 µg/mL) |  | > 100 |  | Dose-dependent effect | Dose-dependent effect | 6 | O=C1NC(=O)c2c1c(-c1c(Cl)cccc1Cl)cc1[nH]c3ccc(O)cc3c21

Reference: ChEMBL document CHEMBL2406992, “Validation of inhibitors of an ABC transporter required to transport lipopolysaccharide to the cell surface in Escherichia coli” (2013)
